Reference: PubChem BioAssay
The source made the active and inactive calls.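 The calls were made as follows, unless noted: active = viability at or under a set limit in both replicates, limit being median viability minus 3 SD (cut at about 48% in these data, passing the limit was not always enough); inconclusive = at or under the limit in just one replicate; inactive = at or above the limit in both replicates.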

What was measured:
[1] = reducers of endogenous Her2 protein level, primary screen, SKBR3 breast tumor cells, AlphaScreen, ATP viability (AID 461;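 active = Her2 level under about 52% in both replicate screens, with viability over 70% of control, limit read from the data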;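 as to Her2 level: lower value means less Her2 protein in the cells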;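 as to viability: percent of carrier control wells set as 100% viability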); details: 18-24 h, measured here: SKBR3 viability, ATP luminescence, at 10 µM
[2] = target: Receptor tyrosine-protein kinase erbB-2 (Homo sapiens) (UniProt P04626); assay: as above; details: 18-24 h, at 10 µM, stronger effect = lower value
[3] = SK-BR-3 cell growth inhibitors, pilot screen, 24 h, human (AID 572;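 active = viability at or below 10% of carrier control in both of two separate runs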;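 also: compound exposure lasted between 18 and 24 h rather than exactly 24 h; 100% = carrier-treated control wells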); details: SK-BR-3 viability, CellTiter-Glo luminescence, at 10 µM, stronger effect = lower value
[4] = HUVEC growth inhibition – cell-based, human, primary screen (AID 575;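 active = viability at or below 30% in both replicate assays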;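 also: 100% = median of untreated cell wells with 0.1% DMSO on each plate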); details: HUVEC proliferation, CellTiter-Glo luminescence, 72 h; at 10 µM; stronger effect = lower value
Method in brief: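 Material: primary human umbilical vein endothelial cells / Schedule: 72 h exposure, 37 °C, 5% CO2, 30 min RT equilibration / Signal: ATP-based CellTiter-Glo luminescent read / Read-out basis: percent of median DMSO-control luminescence / Control set: 32 DMSO-only cell-control wells (high), 32 MePR drug-control wells (low) per plate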

[5] = growth inhibitors of H69AR lung tumor, primary screen, human, duplicate replicates (AID 580); details: H69AR lung tumor cells viability, ATP luminescence, 72 h; at 10 µM; stronger effect = lower value;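 also: 100% = mean luminescence of untreated wells and 0% = no signal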
[6] = reversal of MRP1-mediated doxorubicin resistance, pilot screen, H69AR cells, doxorubicin co-treatment (AID 601;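 active = viability loss from added drug above about 55%, and viability with drug at most 40%, in both replicates, limit read from the data, passing the limit was not always enough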); details: CellTiter-Glo, 72 h, at 10 µM; for differential viability (reversal): stronger effect = higher value
[7] = 384-well plate pilot, post-Golgi transport modulator project, inhibition of yeast transport mutant growth (AID 636; in the data active = inhibition above about 31%); details: absorbance 615 nm, about 18 h, stronger effect = higher value
[8] = growth suppression of yeast trafficking mutant, preliminary HTS, modulators of trafficking downstream of Golgi apparatus project, 1536-format plate, OD 615 nm (AID 637; in the data active = inhibition above about 30%); details: yeast transport mutant growth, absorbance 615 nm, 18 h; stronger effect = higher value
[9] = H69AR cells + 2 uM doxorubicin, measured here: viability with 2 uM doxorubicin, stronger effect = lower value
[10] = H69AR cells, compound alone cytotoxicity

Receptor tyrosine-protein kinase erbB-2 (Homo sapiens), sequence (P04626 whole entry, looked up): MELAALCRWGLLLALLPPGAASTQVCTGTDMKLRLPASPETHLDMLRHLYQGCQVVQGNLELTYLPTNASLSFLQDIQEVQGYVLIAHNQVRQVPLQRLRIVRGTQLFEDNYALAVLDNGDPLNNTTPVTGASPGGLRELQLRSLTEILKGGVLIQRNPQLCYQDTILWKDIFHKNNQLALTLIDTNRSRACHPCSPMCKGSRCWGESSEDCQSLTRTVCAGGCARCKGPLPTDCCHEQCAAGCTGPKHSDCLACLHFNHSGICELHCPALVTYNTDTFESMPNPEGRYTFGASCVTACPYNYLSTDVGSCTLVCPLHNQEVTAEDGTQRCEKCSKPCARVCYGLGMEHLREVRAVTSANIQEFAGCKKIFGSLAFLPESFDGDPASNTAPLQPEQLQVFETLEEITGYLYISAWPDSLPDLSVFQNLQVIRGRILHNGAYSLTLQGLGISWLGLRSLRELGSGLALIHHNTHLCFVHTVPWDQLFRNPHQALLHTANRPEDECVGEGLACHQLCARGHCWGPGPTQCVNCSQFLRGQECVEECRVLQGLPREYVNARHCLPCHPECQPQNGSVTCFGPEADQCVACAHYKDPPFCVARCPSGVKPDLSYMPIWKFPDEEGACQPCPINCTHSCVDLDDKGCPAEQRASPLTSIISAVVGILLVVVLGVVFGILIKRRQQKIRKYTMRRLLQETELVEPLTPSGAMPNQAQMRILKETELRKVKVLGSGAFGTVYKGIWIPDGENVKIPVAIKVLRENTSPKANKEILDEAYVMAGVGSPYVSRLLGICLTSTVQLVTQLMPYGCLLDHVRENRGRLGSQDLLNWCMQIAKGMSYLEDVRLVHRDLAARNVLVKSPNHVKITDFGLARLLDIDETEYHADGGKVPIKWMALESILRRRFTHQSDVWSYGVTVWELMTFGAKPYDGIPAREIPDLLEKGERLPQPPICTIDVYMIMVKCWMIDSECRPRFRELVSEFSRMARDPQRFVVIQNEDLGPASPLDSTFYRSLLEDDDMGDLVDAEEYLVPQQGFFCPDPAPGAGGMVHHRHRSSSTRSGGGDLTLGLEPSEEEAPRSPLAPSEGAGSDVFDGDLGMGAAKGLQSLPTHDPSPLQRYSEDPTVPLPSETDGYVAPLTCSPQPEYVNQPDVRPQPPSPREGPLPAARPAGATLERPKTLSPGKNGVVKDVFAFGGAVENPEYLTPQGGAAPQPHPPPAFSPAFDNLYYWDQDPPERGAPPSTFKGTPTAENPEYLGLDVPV

C/C=C/c1ccc(OCCn2cncn2)c(OC)c1
viability [1]: 98.5% | Her2 level [2]: 126% (inactive) | viability [3]: 98.5% (inactive) | viability [4]: 95.6% (inactive) | viability [5]: 89.8% (inactive) | differential viability (reversal) ([6]; H69AR cells + 2 uM doxorubicin): 1.09% (inactive) | viability [6, 9]: 88.7% | viability [6, 10]: 89.8% | inhibition [7]: 0.14% (inactive) | inhibition [8]: 0.66% (inactive)

N#CC1=C(N)S[C@H](C(=O)C23CC4CC(CC(C4)C2)C3)[C@H]1c1ccncc1
viability [1]: 81% | Her2 level [2]: 79% (inactive) | viability [3]: 81% (inactive) | viability [4]: 41% (inactive) | viability [5]: 93.7% (inactive) | differential viability (reversal) ([6]; H69AR cells + 2 uM doxorubicin): 47.6% (inactive) | viability [6, 9]: 46.1% | viability [6, 10]: 93.7% | inhibition [7]: -2.8% (inactive) | inhibition [8]: 4.84% (inactive)

CCOc1ccc(NCCC(=O)c2ccc3c(c2)OCO3)cc1
viability [1]: 90% | Her2 level [2]: 84.5% (inactive) | viability [3]: 90% (inactive) | viability [4]: 75.7% (inactive) | viability [5]: 66.1% (inactive) | differential viability (reversal) ([6]; H69AR cells + 2 uM doxorubicin): -13.5% (inactive) | viability [6, 9]: 79.6% | viability [6, 10]: 66.1% | inhibition [7]: -6.71% (inactive) | inhibition [8]: -5.5% (inactive)

O=C1NC(c2ccccc2)(C(F)(F)F)SC2=CCCCCN12 (stereo not given)
viability [1]: 90.5% | Her2 level [2]: 106% (inactive) | viability [3]: 90.5% (inactive) | viability [4]: 86.2% (inactive) | viability [5]: 94.3% (inactive) | differential viability (reversal) ([6]; H69AR cells + 2 uM doxorubicin): 2.37% (inactive) | viability [6, 9]: 92% | viability [6, 10]: 94.3% | inhibition [7]: -3.29% (inactive) | inhibition [8]: -3.33% (inactive)

CCCCCc1c(C)nc(Nc2nc(C)c3cc(OC)ccc3n2)[nH]c1=O
viability [1]: 92.5% | Her2 level [2]: 85.5% (inactive) | viability [3]: 92.5% (inactive) | viability [4]: 55.2% (inactive) | viability [5]: 78% (inactive) | differential viability (reversal) ([6]; H69AR cells + 2 uM doxorubicin): 22.3% (inactive) | viability [6, 9]: 55.7% | viability [6, 10]: 78% | inhibition [7]: -7.7% (inactive) | inhibition [8]: 11.1% (inactive)

O=S(=O)(c1ccccc1)N(Cc1nc(-c2ccccc2)no1)C1CCCCC1
viability [1]: 88% | Her2 level [2]: 77% (inactive) | viability [3]: 88% (inactive) | viability [4]: 96.1% (inactive) | viability [5]: 75.5% (inactive) | differential viability (reversal) ([6]; H69AR cells + 2 uM doxorubicin): -4.17% (inactive) | viability [6, 9]: 79.6% | viability [6, 10]: 75.5% | inhibition [7]: -6.27% (inactive) | inhibition [8]: -3.33% (inactive)

O=C(CSc1nnc(-c2ccncc2)n1-c1ccc(F)cc1)NC(=O)NCc1ccco1
viability [1]: 132% | Her2 level [2]: 89% (inactive) | viability [3]: 132% (inactive) | viability [4]: 89.1% (inactive) | viability [5]: 86% (inactive) | differential viability (reversal) ([6]; H69AR cells + 2 uM doxorubicin): -1.76% (inactive) | viability [6, 9]: 87.8% | viability [6, 10]: 86% | inhibition [7]: -7.4% (inactive) | inhibition [8]: -3.97% (inactive)

Cc1cc(C)c2c(N)c(C(=O)N3CCN(c4ncccn4)CC3)sc2n1
viability [1]: 104% | Her2 level [2]: 96.5% (inactive) | viability [3]: 104% (inactive) | viability [4]: 98.2% (inactive) | viability [5]: 101% (inactive) | differential viability (reversal) ([6]; H69AR cells + 2 uM doxorubicin): 0.855% (inactive) | viability [6, 9]: 101% | viability [6, 10]: 101% | inhibition [7]: -5.53% (inactive) | inhibition [8]: 0.49% (inactive)

Cn1nnnc1SCc1cn2cccnc2n1
viability [1]: 112% | Her2 level [2]: 90.5% (inactive) | viability [3]: 112% (inactive) | viability [4]: 101% (inactive) | viability [5]: 89.3% (inactive) | differential viability (reversal) ([6]; H69AR cells + 2 uM doxorubicin): -0.09% (inactive) | viability [6, 9]: 89.4% | viability [6, 10]: 89.3% | inhibition [7]: -5.33% (inactive) | inhibition [8]: -3.33% (inactive)

O=c1[nH]c2cccnc2n1Cc1ccco1
viability [1]: 90% | Her2 level [2]: 88% (inactive) | viability [3]: 90% (inactive) | viability [4]: 107% (inactive) | viability [5]: 97.5% (inactive) | differential viability (reversal) ([6]; H69AR cells + 2 uM doxorubicin): 13.8% (inactive) | viability [6, 9]: 83.8% | viability [6, 10]: 97.5% | inhibition [7]: -4.32% (inactive) | inhibition [8]: 0.83% (inactive)

O=C(OCC#CCSc1nnc(-c2ccncc2)o1)c1cccs1
viability [1]: 118% | Her2 level [2]: 102% (inactive) | viability [3]: 118% (inactive) | viability [4]: 88.2% (inactive) | viability [5]: 82% (inactive) | differential viability (reversal) ([6]; H69AR cells + 2 uM doxorubicin): -1.25% (inactive) | viability [6, 9]: 83.3% | viability [6, 10]: 82% | inhibition [7]: -4.67% (inactive) | inhibition [8]: 1.43% (inactive)

O=C(c1cc2cc(Cl)cc(Cl)c2oc1=O)N1CCOCC1
viability [1]: 76% | Her2 level [2]: 82.5% (inactive) | viability [3]: 76% (inactive) | viability [4]: 96% (inactive) | viability [5]: 88.4% (inactive) | differential viability (reversal) ([6]; H69AR cells + 2 uM doxorubicin): 0.725% (inactive) | viability [6, 9]: 87.7% | viability [6, 10]: 88.4% | inhibition [7]: -6.35% (inactive) | inhibition [8]: 3.44% (inactive)

O=C(/C=N/O)Nc1cccnc1
viability [1]: 110% | Her2 level [2]: 90% (inactive) | viability [3]: 110% (inactive) | viability [4]: 91.3% (inactive) | viability [5]: 83.2% (inactive) | differential viability (reversal) ([6]; H69AR cells + 2 uM doxorubicin): -6.35% (inactive) | viability [6, 9]: 89.6% | viability [6, 10]: 83.2% | inhibition [7]: -1.84% (inactive) | inhibition [8]: 3.71% (inactive)

Cc1cc(NC(=O)CSc2ccc3nnc(-c4cccc(F)c4)n3n2)no1
viability [1]: 108% | Her2 level [2]: 102% (inactive) | viability [3]: 108% (inactive) | viability [4]: 103% (inactive) | viability [5]: 94.6% (inactive) | differential viability (reversal) ([6]; H69AR cells + 2 uM doxorubicin): 8.17% (inactive) | viability [6, 9]: 86.4% | viability [6, 10]: 94.6% | inhibition [7]: -4.19% (inactive) | inhibition [8]: -4.17% (inactive)
